ChEMBL document CHEMBL1137941, “Doxorubicin prodrug on the basis of tert-butyl cephalosporanate sulfones” (Bioorg Med Chem Lett, 2004)
Converted amounts (≈) assume the structure as drawn. The source made the active and inactive calls. No cut-off for these calls is given here.

How the values were obtained:
N2a [1] = experiment: In vitro cytotoxic concentration against mouse neuroblastoma (neuro 2A) using MTT coloration; type: functional, cell-based
MG-22A [2] = experiment: In vitro inhibitory activity against mouse hepatoma cell line (MG-22A) using CV coloration; type: functional, cell-based
HT-1080 [3] = experiment: In vitro cytotoxic concentration against human fibrosarcoma cell line (HT1080) using MTT coloration; type: functional, cell-based
B16 [4] = experiment: In vitro inhibitory activity against mouse melanoma cell line (B16) using CV coloration; type: functional, cell-based
HT-1080 [5] = experiment: In vitro inhibitory activity against human fibrosarcoma cell line (HT1080) using CV coloration; type: functional, cell-based
B16 [6] = experiment: In vitro cytotoxic concentration against mouse melanoma cell line (B16) using MTT coloration; type: functional, cell-based
N2a [7] = experiment: In vitro inhibitory activity against mouse neuroblastoma (neuro 2A) using CV coloration; type: functional, cell-based
MG-22A [8] = experiment: In vitro cytotoxic concentration against mouse hepatoma cell line (MG-22A) using MTT coloration; type: functional, cell-based
CCRF S-180 [9] = experiment: Growth inhibitory effect of compound when administered at dose of 1.5 mg/kg/day given in the schedule of 1,2,3,4,7 day against Sarcoma S-180 tumor transplanted in male JRC mice was determined; No effect; conditions: Mus musculus
Mus musculus [10] = experiment: Physiological change in cardiomyocytes after the treatment of male JRC healthy mice by the administration of compound at dose of 1.5 mg/kg/day cells isolated on the 9th day by using CB assay; type: functional
How it was run: (§1)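 Male JRC mice, healthy or bearing Sarcoma S-180, were dosed on days 1, 2, 3, 4 and 7. Cardiomyocytes were isolated on day 9 and resuspended in DMEM with 4% FBS, 2 mM glutamine, 13 mM NaHCO₃, 10 mM HEPES and streptomycin. After 4 h at 37° (95% air/5% CO₂), serum was omitted. Intracellular peptide was read by Coomassie Blue and mitochondrial redox by MTT, against cells from untreated animals.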

CCRF S-180 [11] = experiment: Growth inhibitory effect administered at dose of 1.5 mg/kg/day given in the schedule of 1,2,3,4,7 day against Sarcoma S-180 tumor transplanted in male JRC mice at fourteenth day was determined; No effect; type: functional, organism-based; conditions: Mus musculus
How it was run: (§2)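 Mice given the agent on days 1, 2, 3, 4 and 7. Doxorubicin was given in physiological solution (0.9% NaCl, pH 6.2). Prodrugs were given in the same solution with 2% DMSO and 0.3% agarose. Tumour growth inhibition (%) was read on fixed days against a vehicle-treated control; in the 2.0 mg/kg/day series, controls received physiological solution only. Negative values mean tumour growth was activated.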

Mus musculus [12] = experiment: Physiological change in cardiomyocytes after the treatment of male JRC mice with transplanted sarcoma S-180 by the administration of compound at dose of 1.5 mg/kg/day cells isolated on the 9th day by using MTT assay; type: functional; how it was run: as §1
CCRF S-180 [13] = experiment: Growth inhibitory effect administered at dose of 5.0 mg/kg/day given in the schedule of 1,2,3,4,7 day against Sarcoma S-180 tumor transplanted in male JRC mice at fourteenth day was determined; type: functional; conditions: Mus musculus; how it was run: as §2
CCRF S-180 [14] = experiment: Growth inhibitory effect administered at dose of 5.0 mg/kg/day given in the schedule of 1,2,3,4,7 day against Sarcoma S-180 tumor transplanted in male JRC mice at eleventh day was determined; type: functional; conditions: Mus musculus; how it was run: as §2
Mus musculus [15] = experiment: Physiological change in cardiomyocytes after the treatment of male JRC healthy mice by the administration of compound at dose of 1.5 mg/kg/day cells isolated on the 9th day by using MTT assay; type: functional; how it was run: as §1
B16 [16] = experiment: Growth inhibitory effect administered at dose of 2.0 mg/kg/day given in the schedule of 1,2,3,4,7 day against (B16) mouse melanoma at eleventh day was determined; type: functional; how it was run: as §2
Mus musculus [17] = experiment: Physiological change in cardiomyocytes after the treatment of male JRC mice with transplanted sarcoma S-180 by the administration of compound at dose of 5.0 mg/kg/day cells isolated on the 9th day by using CB assay; type: functional; how it was run: as §1
Mus musculus [18] = experiment: Physiological change in cardiomyocytes after the treatment of male JRC healthy mice by the administration of compound at dose of 5.0 mg/kg/day cells isolated on the 9th day by using CB assay; type: functional; how it was run: as §1
B16 [19] = experiment: Growth inhibitory effect administered at dose of 1.5 mg/kg/day given in the schedule of 1,2,3,4,7 day against (B16) mouse melanoma at eleventh day was determined; type: functional; how it was run: as §2
Mus musculus [20] = experiment: Physiological change in cardiomyocytes after the treatment of male JRC mice with transplanted sarcoma S-180 by the administration of compound at dose of 5.0 mg/kg/day cells isolated on the 9th day by using MTT assay; type: functional; how it was run: as §1
Mus musculus [21] = experiment: Physiological change in cardiomyocytes after the treatment of male JRC healthy mice by the administration of compound at dose of 5.0 mg/kg/day cells isolated on the 9th day by using MTT assay; type: functional; how it was run: as §1
Mus musculus [22] = experiment: Physiological change in cardiomyocytes after the treatment of male JRC mice with transplanted sarcoma S-180 by the administration of compound at dose of 1.5 mg/kg/day cells isolated on the 9th day by using CB assay; type: functional; how it was run: as §1
B16 [23] = experiment: Growth inhibitory effect administered at dose of 1.5 mg/kg/day given in the schedule of 1,2,3,4,7 day against (B16) mouse melanoma at fourteenth day was determined; type: functional; how it was run: as §2

Structure (SMILES)	IC50 (N2a [1]) [µg/mL]	IC50 (MG-22A [2]) [µg/mL]	IC50 (HT-1080 [3]) [µg/mL]	IC50 (B16 [4]) [µg/mL]	IC50 (HT-1080 [5]) [µg/mL]	IC50 (B16 [6]) [µg/mL]	IC50 (N2a [7]) [µg/mL]	IC50 (MG-22A [8]) [µg/mL]	also measured
CC1=C(C(=O)OC(C)(C)C)N2C(=O)[C@H](Cl)[C@H]2S(=O)(=O)C1	2 (≈ 6.22 µM)	6 (≈ 18.6 µM)	6 (≈ 18.6 µM)	3 (≈ 9.32 µM)	6 (≈ 18.6 µM)	2 (≈ 6.22 µM)	2 (≈ 6.22 µM)	2 (≈ 6.22 µM)	
COc1cccc2c1C(=O)c1c(O)c3c(c(O)c1C2=O)C[C@@](O)(C(=O)CO)C[C@@H]3O[C@H]1C[C@H](NC(=O)OCC2=C(C(=O)OC(C)(C)C)N3C(=O)[C@@H](Cl)[C@@H]3S(=O)(=O)C2)[C@@H](O)[C@H](C)O1	0.008 (≈ 0.00882 µM)	0.03 (≈ 0.0331 µM)	0.08 (≈ 0.0882 µM)	0.03 (≈ 0.0331 µM)	0.02 (≈ 0.022 µM)	0.04 (≈ 0.0441 µM)	0.001 (≈ 0.0011 µM)	0.04 (≈ 0.0441 µM)	inhibition (CCRF S-180 [9]): inactive; Activity (Mus musculus [10]): 92; inhibition (CCRF S-180 [11]): inactive; Activity (Mus musculus [12]): 225; inhibition in vivo at 5 mg/kg/day (CCRF S-180 [13]): 30%; inhibition in vivo at 5 mg/kg/day (CCRF S-180 [14]): 72%; Activity (Mus musculus [15]): 85; Inhibition (B16 [16]): 86%; inhibition in vivo at 2 mg/kg/day (B16 [16]; Mus musculus, B16, read-out: Inhibition): 86%; Activity (Mus musculus [17]): 70; Activity (Mus musculus [18]): 90; inhibition in vivo at 1.5 mg/kg/day (B16 [19]): 75%; Activity (Mus musculus [20]): 230; Activity (Mus musculus [21]): 87; Activity (Mus musculus [22]): 106; inhibition in vivo at 1.5 mg/kg/day (B16 [23]): 26%
